System: MS2 coat protein
Assay: apparent Kd, MS2 coat protein; higher = weaker binding; RNA-MaP array; theophylline 2 mM where present
In short: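 Stalled E. coli RNA polymerase transcribed the designs on Illumina sequencing-chip clusters. SNAP-549-labelled MS2 coat protein was titrated from 0.7 or 1.5 nM, doubling to 3 µM, without and then with constant ligand, in 100 mM Tris-HCl pH 7.5, 80 mM KCl, 4 mM MgCl2, BSA, DTT, yeast tRNA and Tween-20. Per-cluster binding curves were fitted to green signal normalised to red-channel RNA signal and control-cluster median Fmax. The apparent Kd is the median of the filtered fits.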

[1] = designed as: ON switch for theophylline, no ligand
[2] = ligand present: theophylline, designed as: ON switch for theophylline
[3] = designed as: OFF switch for theophylline, no ligand
[4] = ligand present: theophylline, designed as: OFF switch for theophylline

Row | Sequence | apparent Kd [1] | apparent Kd [2] | apparent Kd [3] | apparent Kd [4]
1 | AGGCAGUAGGUGAUCCACUGCCAAGGUGAUACCAGCAUCGAAAGAUGCCCUUGGCAGCACCAACAUGAGGAUCACCCAUGUAAUA | 108 nM | 663 nM | – | –
2 | ACAUGAGGGAUGGAUACCAGCGACAUGAGGAUCACCCAUGUAUGAGGAUCAGCCAUGUUAUGCCCUUGGCAGCCACGAACAUCAG | – | – | 26.6 nM | 226 nM
3 | ACACAUGAGGAUCACCCAUGUUCAAUAGAUACCAGUGAUACGGUGCACCCUUGGCAGCUGUUGCUGAGUGAUGGUUCCCUCGGUA | 41.3 nM | 65.4 nM | – | –
4 | CUCGAGUUAUGAGAUACCAGACUAUAGUUUACAUGAGGAUCACCCAUGUUAUGGGUGGUAGUCCCUUGGCAGCUCAUAUGUUUAA | – | – | 225 nM | 812 nM
5 | ACAUGAGGAUCACCCAUGUUCCUCAUUGAUACCAGUGAAUUUAGACGCCCUUGGCAGCGAGUUUUUUUAUAAGUUUUUUUUUUUU | – | – | 665 nM | 1160 nM
6 | ACAUGAGGAUCACCCAUGUAAGGUCUUGAUACCAGACGAGAAGUAGUCCCUUGGCAGCAAAUACGUGAGGGUCACACAUGUGUAA | – | – | 23 nM | 46 nM
7 | GACAUGAGGAUAGAUACCAGCGACAUGAGGAUCACAUGAGGAUCACCCAUGUGUAGUAUACGCCCUUGGCAGCUAACAUGAGGAU | 108 nM | 94 nM | – | –
8 | ACUCGGUGUUUGUUGCUCCGAGUACGUGAUACCAGUUAAUUUUAUGGCCCUUGGCAGCAUGGGACAUGAGGAUCACCCAUGUUUA | 375 nM | 396 nM | – | –
9 | AGACAUGAGGAUCACCCAUGUAGCAUGGAUACCAGAUCCAGAUUUAUCCCUUGGCAGCUGUGGUACAGUGAUGGAUUGCUCCUAG | – | – | 79 nM | 122 nM
10 | GAUGAUAUUGCAGAUACCAGACACAUGAGGAUCACCCAUGUCGCUGAGUUGCUGGAUCGUGUCCCUUGGCAGCUGCGAUAUCAUC | – | – | 19.5 nM | 180 nM
11 | AGAUUACAUGUUUUAAUAAGAUAAACUGAUACCAGUGUAUAUAUUCACCCUUGGCAGCAGCAACAUGAGGAUCACCCAUGUAUUA | 16 nM | 15.2 nM | – | –
12 | UCGACAGUGAACGAUACCAGCGUCACGUGGCCGGUGGUCACAUGAGGAUCACCCAUGUAACGCCCUUGGCAGCGUGCACGUAUCC | – | – | 26.1 nM | 184 nM
13 | AAUAACAUGAGGAUCACCCAUGUAAAAGAUACCAGAGUGAUGAUCCUCCCUUGGCAGCUUAAUAACGCUAUUGGAAACAAUAGCG | 78.2 nM | 122 nM | – | –
14 | GAUGAUAUUGCAGAUACCAGACACAUGAGGAUCACCCAUGUCGUUGGGUCGCUGGGUCGUGUCCCUUGGCAGCUGCGAUAUCAUC | – | – | 30.7 nM | 263 nM
15 | AGUACUCGAACGGAUACCAGCCGGACAUGAGGAUCACCCAUGUCCUACCAUGGUUCGGUUGGCCCUUGGCAGCCGUUCGUGUACA | 225 nM | 20.2 nM | – | –
16 | GAGCUGAUGUAGAGUGGAUAUCCUUGAGAUACCAGUACAGAAAUGUACCCUUGGCAGCUCUUCUUUACAUGAGGAUCACCCAUGU | – | – | 13.1 nM | 17.5 nM
17 | GCAAUAACGAUUGAUACCAGCAUGUUAACAUGAGGAUCACCCAUGUUAAGGAUAACAUAAUGCCCUUGGCAGCAACGGAAAGCCG | 24.3 nM | 14 nM | – | –
18 | AUAACAUGAGGAUCACCCAUGUUGAGUGAUACCAGACUAUGUAAUGUCCCUUGGCAGCACAAGUAAAGUUAUAAAUAAUGAUAGA | 57.2 nM | 25.1 nM | – | –
19 | GGAAUUAAGACUGAUACCAGUCAAGAUAAUCAUAAGAAUAAACAUGAGGAUCACCCAUGUGACCCUUGGCAGCAGACUAAUACCG | 31 nM | 29.6 nM | – | –
20 | UGACAUUGCUCAGAUACCAGACAUGAGGAUCACCCAUGUACCAAGGUAAAGAAAUAACGUGUCCCUUGGCAGCUGAGCAAUGUCU | – | – | 10.1 nM | 98.8 nM
21 | UCGUGUAUAACGGAUACCAGUGAGAAGGAUACAUGAGGAUCACCCAUGUGAGUUGAUGUACACCCUUGGCAGCUGUAUAUAUCUA | 75.5 nM | 49.6 nM | – | –
22 | CGGCCCUCACAUGAGGAUCACCCAUGUGAUACCAGCCUGGAAACAGGCCCUUGGCAGCACAGGUCAUCAAAAGAUGACCAAGCCG | – | – | 12.5 nM | 63.9 nM
23 | AUACCUAAUGUUACGUUUUCCUUUUCAGAUACCAGACUUUACGUUGUCCCUUGGCAGCUGUAUUACAUGAGGAUCACCCAUGUUG | 22 nM | 29.7 nM | – | –
24 | GCACUACAUGAGGAUCACCCAUGUGCAGAUACCAGAGGUGUAUGCCUCCCUUGGCAGCUGCGUCGCUCUGGAAGCCUAUUGGUUU | 15.6 nM | 20.9 nM | – | –
25 | UUUUAACAUGAGGAUCACCCAUGUAAUGAUACCAGAGACGAAAGUCUCCCUUGGCAGCAUAAUCAUUACAUGAGAUGGAAACAUC | 30.6 nM | 116 nM | – | –
